Measurements taken from ChEMBL document CHEMBL1134554, “Design, synthesis, and structure-activity relationships of macrocyclic hydroxamic acids that inhibit tumor necrosis factor alpha release in vitro and in vivo” (J Med Chem, 2001).

Legend:
[1] = Pharmacokinetic data in Beagle dogs at 0.74 mg/kg i.v. dose and 0.863 mg/kg p.o. dose; format: ADME, organism-based, Canis lupus familiaris; settings: dog, in vivo, po
Procedure, shortened: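 Male beagle dogs: iv 0.74 mg/kg in 10% ethanol (n=2), oral 0.863 mg/kg in 0.5% methocell suspension (n=2). Blood sampled to 24 h post-dose. Plasma analysed by LC/MS/MS after solid-phase extraction (detection limit 10 nM). Mean parameters given.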

[2] = Pharmacokinetic data in Beagle dogs at 0.74 mg/kg intravenous dose.; format: ADME, organism-based, Canis lupus familiaris; design: dose 0.74 mg/kg, route intravenous; settings: dog, in vivo
Procedure, shortened: (§1)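 Male beagle dogs (~10 kg), two per compound, dosed iv in 10% ethanol solution. Blood sampled before dosing and at 1, 2, 4, 6, 8, 12 and 24 h after. Plasma levels measured by LC/MS/MS after solid-phase extraction (detection limit 10 nM). Parameters reported as mean.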

[3] = Pharmacokinetic data in Beagle dogs at 0.863 mg/kg oral dose.; format: ADME, organism-based, Canis lupus familiaris; design: dose 0.863 mg/kg, route oral; settings: dog, in vivo
Procedure, shortened: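 Two male beagle dogs (~10 kg) given 0.863 mg/kg orally as a 0.5% methocell suspension. Blood sampled before dosing and at 1, 2, 4, 6, 8, 12 and 24 h after. Plasma levels measured by LC/MS/MS after solid-phase extraction (detection limit 10 nM). Parameters reported as mean.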

[4] = Maximal plasma concentration in Beagle dogs after 0.74 mg/kg intravenous dose.; format: ADME, organism-based, Canis lupus familiaris; design: dose 0.74 mg/kg, route intravenous; settings: dog, in vivo; procedure, shortened: as §1
[5] = molecular target: Stromelysin-1 (Homo sapiens, UniProt P08254); assay: Inhibition of human MMP-3.
[6] = molecular target: Matrix metalloproteinase-9 (Homo sapiens, UniProt P14780); assay: In vitro inhibition of human MMP-9.
[7] = molecular target: T1, Matrilysin (Homo sapiens, UniProt P09237); assay: Inhibition of matrix metalloprotease-7
T1 sequence (P09237 whole entry): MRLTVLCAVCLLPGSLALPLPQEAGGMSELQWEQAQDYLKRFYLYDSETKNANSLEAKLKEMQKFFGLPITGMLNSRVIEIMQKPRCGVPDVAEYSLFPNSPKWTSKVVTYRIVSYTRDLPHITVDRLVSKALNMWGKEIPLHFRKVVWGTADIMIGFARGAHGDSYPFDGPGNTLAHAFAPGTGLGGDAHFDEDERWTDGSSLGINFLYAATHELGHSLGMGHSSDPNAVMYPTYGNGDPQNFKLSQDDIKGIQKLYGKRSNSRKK

[8] = molecular target: Neutrophil collagenase (Homo sapiens, UniProt P22894); assay: Inhibition of matrix metalloprotease-8
[9] = molecular target: Matrix metalloproteinase-14 (Homo sapiens, UniProt P50281); assay: Inhibition of matrix metalloprotease-14
[10] = molecular target: Matrix metalloproteinase-15 (Homo sapiens, UniProt P51511); assay: Inhibition of matrix metalloprotease-15
[11] = molecular target: Matrix metalloproteinase-16 (Homo sapiens, UniProt P51512); assay: Inhibition of matrix metalloprotease-16
[12] = molecular target: T2, Interstitial collagenase (Homo sapiens, UniProt P03956); assay: In vitro inhibition of human MMP-1.
T2 sequence (P03956 whole entry): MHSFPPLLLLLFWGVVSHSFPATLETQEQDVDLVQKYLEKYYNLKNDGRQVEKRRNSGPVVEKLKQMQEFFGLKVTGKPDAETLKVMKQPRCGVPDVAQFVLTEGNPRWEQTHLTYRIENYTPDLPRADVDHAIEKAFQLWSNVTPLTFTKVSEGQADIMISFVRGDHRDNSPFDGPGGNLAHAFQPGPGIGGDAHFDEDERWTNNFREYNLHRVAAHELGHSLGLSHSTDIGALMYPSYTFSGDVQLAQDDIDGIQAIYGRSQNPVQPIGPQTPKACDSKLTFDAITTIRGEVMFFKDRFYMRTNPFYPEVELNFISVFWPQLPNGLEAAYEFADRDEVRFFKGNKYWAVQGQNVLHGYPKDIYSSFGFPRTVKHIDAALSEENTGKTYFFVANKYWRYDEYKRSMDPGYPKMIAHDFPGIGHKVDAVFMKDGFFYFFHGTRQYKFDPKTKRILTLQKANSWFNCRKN

[13] = molecular target: Disintegrin and metalloproteinase domain-containing protein 17 (Homo sapiens, UniProt P78536)
[14] = molecular target: Collagenase 3 (Homo sapiens, UniProt P45452)
[15] = molecular target: 72 kDa type IV collagenase (Homo sapiens, UniProt P08253)
[16] = molecular target: Disintegrin and metalloproteinase domain-containing protein 17 (Sus scrofa, UniProt O77636)
Sequence of Disintegrin and metalloproteinase domain-containing protein 17 (Sus scrofa, UniProt O77636) (O77636 whole entry, the tested form may be a part): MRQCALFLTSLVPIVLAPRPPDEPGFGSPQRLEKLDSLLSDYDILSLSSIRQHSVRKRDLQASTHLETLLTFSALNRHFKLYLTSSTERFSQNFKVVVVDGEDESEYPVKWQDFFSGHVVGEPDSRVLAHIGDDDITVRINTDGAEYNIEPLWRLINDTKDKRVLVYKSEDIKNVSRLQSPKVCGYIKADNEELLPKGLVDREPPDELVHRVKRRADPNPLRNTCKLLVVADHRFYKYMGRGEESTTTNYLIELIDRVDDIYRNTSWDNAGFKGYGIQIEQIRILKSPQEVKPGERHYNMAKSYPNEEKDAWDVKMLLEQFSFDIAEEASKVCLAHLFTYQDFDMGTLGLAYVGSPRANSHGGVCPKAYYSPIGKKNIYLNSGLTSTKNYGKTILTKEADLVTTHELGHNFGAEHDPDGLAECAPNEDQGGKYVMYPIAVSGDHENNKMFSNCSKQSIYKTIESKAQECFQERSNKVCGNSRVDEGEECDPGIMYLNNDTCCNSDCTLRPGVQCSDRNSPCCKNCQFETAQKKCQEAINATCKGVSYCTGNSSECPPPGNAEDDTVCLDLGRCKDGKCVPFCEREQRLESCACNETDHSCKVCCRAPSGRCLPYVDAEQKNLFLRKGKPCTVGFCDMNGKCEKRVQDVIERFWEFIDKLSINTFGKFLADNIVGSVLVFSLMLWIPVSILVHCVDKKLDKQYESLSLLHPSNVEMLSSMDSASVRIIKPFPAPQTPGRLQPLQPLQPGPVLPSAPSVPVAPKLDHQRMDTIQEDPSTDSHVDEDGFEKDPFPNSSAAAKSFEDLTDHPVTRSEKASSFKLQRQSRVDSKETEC

Sequence of Stromelysin-1 (P08254 whole entry): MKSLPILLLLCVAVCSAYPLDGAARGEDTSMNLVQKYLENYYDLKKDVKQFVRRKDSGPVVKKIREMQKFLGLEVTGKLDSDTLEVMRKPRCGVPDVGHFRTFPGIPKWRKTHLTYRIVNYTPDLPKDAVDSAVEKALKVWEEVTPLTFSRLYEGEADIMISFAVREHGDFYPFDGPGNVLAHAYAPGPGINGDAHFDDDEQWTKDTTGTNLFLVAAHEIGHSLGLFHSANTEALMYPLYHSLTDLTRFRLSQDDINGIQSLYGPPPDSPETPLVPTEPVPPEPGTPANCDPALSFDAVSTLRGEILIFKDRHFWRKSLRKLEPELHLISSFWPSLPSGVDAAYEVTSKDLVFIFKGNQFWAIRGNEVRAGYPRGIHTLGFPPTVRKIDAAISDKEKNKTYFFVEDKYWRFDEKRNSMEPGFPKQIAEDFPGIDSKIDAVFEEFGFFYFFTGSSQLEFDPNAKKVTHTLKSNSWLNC
Sequence of Matrix metalloproteinase-16 (P51512 whole entry): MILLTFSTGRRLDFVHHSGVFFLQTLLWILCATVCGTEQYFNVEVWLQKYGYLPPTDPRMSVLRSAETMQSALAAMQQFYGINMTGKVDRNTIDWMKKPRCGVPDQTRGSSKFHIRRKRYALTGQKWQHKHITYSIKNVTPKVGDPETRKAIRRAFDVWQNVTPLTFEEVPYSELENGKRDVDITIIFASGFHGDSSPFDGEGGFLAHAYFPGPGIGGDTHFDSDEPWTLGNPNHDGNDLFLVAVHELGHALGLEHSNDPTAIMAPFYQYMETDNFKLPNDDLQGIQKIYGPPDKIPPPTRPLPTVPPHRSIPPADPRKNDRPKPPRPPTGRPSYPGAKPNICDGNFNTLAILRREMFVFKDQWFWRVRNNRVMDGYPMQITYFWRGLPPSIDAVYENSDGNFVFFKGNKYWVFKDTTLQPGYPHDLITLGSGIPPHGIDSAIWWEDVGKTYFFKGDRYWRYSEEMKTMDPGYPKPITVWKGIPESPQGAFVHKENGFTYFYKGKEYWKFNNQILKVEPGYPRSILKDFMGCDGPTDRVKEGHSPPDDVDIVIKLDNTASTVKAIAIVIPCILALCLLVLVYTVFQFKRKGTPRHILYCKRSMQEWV
Sequence of Neutrophil collagenase (P22894 whole entry): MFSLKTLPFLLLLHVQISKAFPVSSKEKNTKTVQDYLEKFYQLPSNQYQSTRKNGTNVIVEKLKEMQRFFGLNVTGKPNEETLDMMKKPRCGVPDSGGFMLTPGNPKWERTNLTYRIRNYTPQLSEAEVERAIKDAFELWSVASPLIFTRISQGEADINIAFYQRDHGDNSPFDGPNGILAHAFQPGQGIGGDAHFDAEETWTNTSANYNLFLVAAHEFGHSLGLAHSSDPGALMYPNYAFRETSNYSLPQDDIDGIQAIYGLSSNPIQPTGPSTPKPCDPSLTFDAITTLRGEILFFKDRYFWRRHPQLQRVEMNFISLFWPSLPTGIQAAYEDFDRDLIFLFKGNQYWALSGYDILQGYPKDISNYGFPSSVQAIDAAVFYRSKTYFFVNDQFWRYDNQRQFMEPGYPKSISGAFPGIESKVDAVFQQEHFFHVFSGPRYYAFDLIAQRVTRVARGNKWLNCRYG
Sequence of Disintegrin and metalloproteinase domain-containing protein 17 (Homo sapiens, UniProt P78536) (P78536 whole entry, the tested form may be a part): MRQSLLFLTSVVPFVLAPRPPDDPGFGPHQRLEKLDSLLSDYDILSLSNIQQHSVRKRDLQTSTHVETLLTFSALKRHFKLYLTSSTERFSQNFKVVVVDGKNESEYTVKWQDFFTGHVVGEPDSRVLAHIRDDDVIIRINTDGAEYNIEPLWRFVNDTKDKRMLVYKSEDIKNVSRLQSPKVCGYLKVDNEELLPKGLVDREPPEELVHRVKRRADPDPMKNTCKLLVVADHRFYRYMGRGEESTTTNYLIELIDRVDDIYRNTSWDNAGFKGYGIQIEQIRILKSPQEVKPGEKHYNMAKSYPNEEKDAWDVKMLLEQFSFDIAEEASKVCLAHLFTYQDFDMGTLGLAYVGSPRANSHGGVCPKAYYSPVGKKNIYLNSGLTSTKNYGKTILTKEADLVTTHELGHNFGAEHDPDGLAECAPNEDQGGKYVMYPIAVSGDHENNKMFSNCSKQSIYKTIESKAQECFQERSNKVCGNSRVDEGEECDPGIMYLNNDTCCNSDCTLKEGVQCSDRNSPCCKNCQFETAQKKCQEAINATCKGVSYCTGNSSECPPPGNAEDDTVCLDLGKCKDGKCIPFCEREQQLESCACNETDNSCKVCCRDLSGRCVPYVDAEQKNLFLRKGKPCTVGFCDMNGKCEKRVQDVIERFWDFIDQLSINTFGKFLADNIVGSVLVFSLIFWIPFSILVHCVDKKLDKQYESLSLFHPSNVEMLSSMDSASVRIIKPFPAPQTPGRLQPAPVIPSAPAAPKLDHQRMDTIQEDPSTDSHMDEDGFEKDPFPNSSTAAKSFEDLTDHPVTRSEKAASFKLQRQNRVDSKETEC
Sequence of Matrix metalloproteinase-15 (P51511 whole entry): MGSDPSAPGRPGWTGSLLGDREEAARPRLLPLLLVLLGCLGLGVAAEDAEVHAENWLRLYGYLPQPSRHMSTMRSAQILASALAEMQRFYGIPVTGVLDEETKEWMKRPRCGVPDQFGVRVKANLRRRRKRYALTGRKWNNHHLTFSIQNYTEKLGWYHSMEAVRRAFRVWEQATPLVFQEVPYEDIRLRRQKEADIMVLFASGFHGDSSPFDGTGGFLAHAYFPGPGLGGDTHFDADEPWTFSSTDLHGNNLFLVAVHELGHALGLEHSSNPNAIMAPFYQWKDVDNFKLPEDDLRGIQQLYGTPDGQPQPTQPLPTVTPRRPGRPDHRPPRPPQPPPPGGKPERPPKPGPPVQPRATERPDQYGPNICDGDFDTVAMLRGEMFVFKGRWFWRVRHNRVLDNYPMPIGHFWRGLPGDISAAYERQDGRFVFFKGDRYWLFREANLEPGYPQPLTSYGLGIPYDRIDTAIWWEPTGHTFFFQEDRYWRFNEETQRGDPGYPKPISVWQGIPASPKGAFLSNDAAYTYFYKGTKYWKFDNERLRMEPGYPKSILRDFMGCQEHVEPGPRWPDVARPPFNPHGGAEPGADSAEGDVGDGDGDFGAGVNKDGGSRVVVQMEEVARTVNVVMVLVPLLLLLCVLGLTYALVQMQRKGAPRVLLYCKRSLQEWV
Sequence of 72 kDa type IV collagenase (P08253 whole entry, the tested form may be a part): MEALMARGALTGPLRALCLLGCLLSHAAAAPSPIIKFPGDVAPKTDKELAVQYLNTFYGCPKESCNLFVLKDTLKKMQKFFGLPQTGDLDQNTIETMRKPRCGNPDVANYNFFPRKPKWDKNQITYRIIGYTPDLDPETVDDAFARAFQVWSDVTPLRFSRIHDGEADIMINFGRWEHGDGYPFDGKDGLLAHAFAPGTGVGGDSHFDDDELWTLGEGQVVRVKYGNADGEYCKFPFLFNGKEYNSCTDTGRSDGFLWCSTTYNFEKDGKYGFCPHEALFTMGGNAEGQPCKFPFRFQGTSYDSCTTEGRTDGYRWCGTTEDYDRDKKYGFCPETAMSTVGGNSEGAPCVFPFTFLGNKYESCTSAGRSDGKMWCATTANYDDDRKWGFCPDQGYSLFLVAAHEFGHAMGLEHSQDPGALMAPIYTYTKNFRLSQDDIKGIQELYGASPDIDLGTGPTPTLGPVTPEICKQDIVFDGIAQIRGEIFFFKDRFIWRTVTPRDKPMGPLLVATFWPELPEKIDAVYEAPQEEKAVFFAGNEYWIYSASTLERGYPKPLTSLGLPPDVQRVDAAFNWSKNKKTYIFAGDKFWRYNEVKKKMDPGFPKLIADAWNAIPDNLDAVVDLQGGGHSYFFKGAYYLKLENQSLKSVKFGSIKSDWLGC

## CNC(=O)CNC(=O)[C@@H]1Cc2ccc(cc2)OCCC[C@H](C(=O)NO)[C@@H](CC(C)C)C(=O)N1
[1]
  bioavailability: 11%
[2]
  AUC: 2613 ng·h/mL
  T1/2: 0.81 h
  T max: 0.88 h
  clearance: 7 mL/min/kg
[2]; read-out: Vss
  Vd: 0.7 L/kg
[3]
  AUC: 342 ng·h/mL
  half-life: 1.29 h
[4]
  Cmax: 121 ng/mL
[5]
  Ki: 14 nM
[6]
  Ki: 0.9 nM
[7]
  Ki: 0.8 nM
[8]
  Ki: 0.5 nM
[9]
  Ki: 94 nM
[10]
  Ki: 20 nM
[11]
  Ki: 35 nM
[12]
  Ki: 3 nM
[13]
  IC50: 220 nM
[14]
  Ki: 0.45 nM
[15]
  Ki: 1.1 nM
[16]
  Ki: 12 nM
